Assay results from ChEMBL document CHEMBL4513216, “Probing the Open Global Health Chemical Diversity Library for Multistage-Active Starting Points for Next-Generation Antimalarials” (ACS Infect Dis, 2020).

Assay: Toxicity liver stage against HepG2, at 10uM
Type: cell-based
Parameters: test concentration 10 uM, cell line HepG2-A16-CD81EGFP
Conditions: human, HepG2-A16-CD81EGFP cells; read-out: INHIBITION
Summary of the method: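 Uninfected HepG2-A16-CD81EGFP cells, 3 × 10^3 per well, 1536-well, plated on prespotted compound at 10 μM final, parasite-free screening media added to match infected plates; puromycin 10 μM positive, DMSO 0.5% negative; run in parallel with 48 h PbLuc assay at 37 °C, 5% CO2; viability by CellTiter-Glo luminescence, normalized to controls.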

Row | Compound | cytotoxicity at 10 µM [%]
1 | CN1C[C@@H](n2cnc(-c3ccccc3)c2-c2ncc[nH]2)C[C@H]1C(=O)O | -4.75
2 | c1cc(-c2ccc3nc(C4CCN(CC5CC5)CC4)nn3c2)cs1 | -12.2
3 | CC(C#N)CSc1ccccc1NCC(=O)NC(C1CC1)C1CC1 (stereo unspecified) | 14.5
4 | CNc1nc(C)c(C(=O)N2CCCCC2CCc2ccccc2)s1 (stereo unspecified) | 2.24
5 | Cc1nn(C)cc1S(=O)(=O)NCC(c1ccccc1)N1CCCCCC1 (stereo unspecified) | -13.6
6 | Cc1n[nH]c(C2CN(C(=O)CCOCC(F)(F)F)CCO2)n1 (stereo unspecified) | -12.9
7 | CCNC(=O)C1CCN(Cc2csc(-c3ccc(C)o3)n2)CC1 | 6.26
8 | Cc1c(NCC(C)(C)C)cccc1C(=O)N(C)Cc1ncnn1C | 22.5
9 | Cc1nn(C)c2cnn(CC(=O)NCc3cccs3)c12 | 6.28
10 | Cc1cccc(CN2CCc3ncnc(N4CCOCC4)c3CC2)n1 | -4.95
11 | O=C(CCc1cccs1)N1CCCC(n2ccnc2)C1 (stereo unspecified) | -1.13
12 | Cc1noc(C)c1CN1CCC2(CC1)CC(Oc1cccnc1)C2 | 23.2
13 | Cc1ccc(-n2nc(C)c3c2NC(=O)CC3c2cnc(N)s2)cc1 (stereo unspecified) | 5.56
14 | C=C(C)CN1CCC(n2cc(C3CCCC3)nn2)CC1 | 4.98
15 | CC(=O)N[C@@H]1Cc2ccccc2[C@H]1Nc1nnc(C2CC2)o1 | -47.1
16 | Cc1ncsc1CN1CCn2nc(CCC(=O)N3CCCC3)cc2C1 | -22.2
17 | CC(C)n1nc2c(cc1=O)CN(CCOc1ccc(C#N)cc1)CC2 | 14.9
18 | O=C(NCCC1COc2ccccc2O1)c1ccc(-c2cn[nH]c2)nc1 (stereo unspecified) | 4.65
19 | c1ccc(OCCN2CCN(c3ncnc4[nH]ccc34)CC2)cc1 | 8.64
20 | O=C(c1nc(N2CCCC2)ncc1Cl)N1CCN(Cc2ccsc2)CC1 | -56
21 | Cc1cc(F)c(S(=O)(=O)NCCCN2CCC(O)CC2)cc1F | -25.9
22 | COCCN1CCCC(O)(CN2CCN(c3ccncc3C)CC2)C1=O (stereo unspecified) | -6.45
23 | Cc1nccn1-c1cc(CNC(=O)c2ccccn2)ccn1 | -11.5

Row | Compound | cytotoxicity at 10 µM [%]
24 | CO[C@H]1COCCN(C(=O)c2ccc(F)cc2)C1 | 0.287
25 | O=C(CS(=O)(=O)Cc1ccc(Br)cc1F)Nc1cn[nH]c1 | -9.2
26 | COC(=O)C1CCCN1C(=O)c1ccc(-n2nc(C)cc2C)cc1 (stereo unspecified) | -10.5
27 | FC(F)(F)C1CN(c2nc(-c3ccccc3)no2)CCO1 (stereo unspecified) | -1.52
28 | CC(=O)c1ccc(NC(=O)C(NC(=O)Nc2ccccc2)C(C)C)cc1 (stereo unspecified) | -0.719
29 | CCOCCCNC(=O)C1CCC(=O)N(CCc2ccc(Cl)cc2)C1 (stereo unspecified) | -0.591
30 | Cc1cc(CN2CCC(C3CCN(CC(C)C)CC3)C2)[nH]n1 (stereo unspecified) | -8.71
31 | CO[C@@H]1CCC[C@@H](N(C)C(=O)c2cc(F)ccc2F)[C@H]1O | -5.38
32 | Cc1ccc(CN2C[C@@H](C(=O)Nc3cccnc3)C[C@H]3OCC[C@H]32)o1 | 3.82
33 | O=C(Cc1n[nH]c2ccccc12)N1CCCC1Cn1cccn1 (stereo unspecified) | -14.7
34 | O=C(CN1CC(c2ccccc2)CC1=O)NCc1cc2n(n1)CCNC2 (stereo unspecified) | 1.05
35 | CC1CN(c2ccccc2Cl)C(=O)CN1C(=O)c1c[nH]c(=O)c(Cl)c1 (stereo unspecified) | 0.345
36 | CCC(C(=O)Nc1ccc2c(C)n[nH]c2c1)N1CCCC1=O (stereo unspecified) | -48.9
37 | CS(=O)(=O)CCNC(=O)c1cc2ccccc2nc1N1CCCC1 | -6.78
38 | O=C(CC1CC1)N1Cc2nccn2CC(CN2CCCC2)C1 (stereo unspecified) | -67.7
39 | CC(C)CN1C(=O)C2(CCCC2)NC1c1cccnc1 (stereo unspecified) | 3.71
40 | CC(C)CN1CCn2c(COCc3cccnc3)nnc2C1 | 5.8
41 | CCOCC(O)CN1CCN(C(=O)c2ccc3c(c2)COC3)CC1 (stereo unspecified) | -0.0716
42 | COc1nn(C)cc1C(=O)N1CCC(c2nnc(C3CC3)o2)CC1 | 5.14
43 | CN(C)C(=O)CN1C[C@H]2CC[C@@H](C1)N(Cc1ccc(Cl)cc1Cl)C2 | -10.2
44 | CCOC(=O)C1CC2(CCCC2)N2CCC(=O)N12 (stereo unspecified) | 1.53
45 | CCc1ncnc(N(C)CC2CCCCO2)c1F (stereo unspecified) | 3.17
46 | Cc1nn(C)c(C)c1C(=O)N1CCN(c2ccncc2Cl)CC1 | -2.25

Row | Compound | cytotoxicity at 10 µM [%]
47 | Cn1cc(C2COC3(CCN(C(=O)c4ccc(F)cc4)CC3)C2)cn1 (stereo unspecified) | 8.31
48 | c1cnc(N2CCC(C3CCN(CCCn4cccn4)C3)CC2)nc1 (stereo unspecified) | 7.5
49 | COc1cc(N(C)CCC(O)c2ccccc2)ncn1 (stereo unspecified) | -139
50 | CCOc1ccccc1CN(CC)Cc1ccc(S(=O)(=O)NC)cc1 | -0.943
51 | Cc1noc(C)c1CC(=O)NCC(CC(C)C)N1CCOCC1 (stereo unspecified) | -40.6
52 | CCn1cnnc1CNC(=O)N1CCC(Cc2cccnc2)CC1 | 4.38
53 | Cc1ccccc1NCc1nc2n(n1)CCCCC2 | 4.7
54 | CCCc1nnc(N2CCN(Cc3ccccc3OC)CC2)o1 | -12
55 | CN(C)Cc1nc(C(C)(C)NC(=O)c2cccc3ccccc23)no1 | -1.8
56 | CC(C)Nc1nc(-c2ccccc2)nc2c1CCN(C(=O)C1CC1)CC2 | -108
57 | CN1CCN(S(=O)(=O)c2ncn(C)c2Cl)CC1 | 6.84
58 | Cc1nc(C)n(CCCNc2ncnc(C)c2C)n1 | -1.74
59 | O=C(Nc1ccccn1)C1CCN(Cc2cc3c(cc2O)OCO3)CC1 | 7.19
60 | Cn1ncc2c1NC(=O)CC2c1ccc(F)cc1 (stereo unspecified) | 4.63
61 | COC(=O)c1cccc(C(=O)N(CCC#N)CC(C)(C)C)c1 | 7.72
62 | COCCCNC(=O)CN1CCC(N2CCN(C)C2=O)CC1 | -2.54
63 | Cc1ccc(C2c3c(n[nH]c3C)N=C3COC(=O)C32)cc1C (stereo unspecified) | 74.9
64 | CCC[C@@H]1CN(Cc2nnc(-c3cccnc3)o2)C[C@H]1NC(C)=O | -4.89
65 | Cc1c(F)cccc1S(=O)(=O)N(C)CC(C)O (stereo unspecified) | 4.98
66 | Cn1ccc(CN2CC(Cc3nccc4cc[nH]c34)C2)n1 | 9.51
67 | COCC1CC2(CCN(C(=O)c3ccccc3C)CC2)CN1C(C)C (stereo unspecified) | 7.77
68 | NCC1CN(C(=O)Cn2ncc(N3CCCCC3)cc2=O)CCO1 (stereo unspecified) | -8.27
69 | CN(C)Cc1cn(-c2ccccc2C(=O)NCC2CCCCN2C)cn1 (stereo unspecified) | -0.94

Row | Compound | cytotoxicity at 10 µM [%]
70 | O=C([C@H]1CN(Cc2nccs2)C[C@H]2OCC[C@@H]12)N1CCCCO1 | -111
71 | CN(C)CCNC(=O)c1cc(-c2cnc(N3CCOCC3)nc2)cn1C | -78.2
72 | CN(Cc1cc(-c2ccccc2)no1)C1CCCN(c2cccnn2)C1 (stereo unspecified) | -10.2
73 | CNC(=O)Nc1cc(-c2ccccc2C)nn1CCO | 7
74 | O=C1[C@H]2CN(Cc3ccoc3)C[C@H]2CN1Cc1cccnc1 | -76.5
75 | Cc1ncc2c(n1)CN(CCOCC(F)(F)F)CC2 | -0.598
76 | CC(C)c1cc(CSCCC(=O)O)no1 | -7.52
77 | CC(Cn1cccn1)NC(=O)Nc1ccc(N2CCCCC2)nc1 (stereo unspecified) | -4.39
78 | CCc1cnc(N2CCOC(CCOC)C2)nc1 (stereo unspecified) | -3.88
79 | CCOCc1ncn2c1CN(S(=O)(=O)c1cccs1)CCC2 | 9.52
80 | Cn1ccnc1SCC(=O)NCCC1CCCO1 (stereo unspecified) | -2.49
81 | Cc1cncc(C(=O)N2CCCCC2c2nc(C)cs2)c1 (stereo unspecified) | -3.66
82 | CSCC[C@@H](CO)n1ccnc1-c1nccn1C | -2.84
83 | Cn1cnc(S(=O)(=O)N2CCCC2c2cnccn2)c1 (stereo unspecified) | -28.4
84 | COCCNC(=O)[C@@H]1CCO[C@@H]2CCN(Cc3cnn(C)c3)C[C@@H]21 | 0.341
85 | Cn1cc(C(C)(O)CNc2ccccn2)cn1 (stereo unspecified) | -43.6
86 | CSCc1cc(C(=O)NC2(C#N)CC2)ccc1F | -10.5
87 | Cc1nn(C)cc1CN1CCCC1c1cccc(Nc2nccs2)n1 (stereo unspecified) | 4.25
88 | CC(=O)N1CCCC2(CCN(Cc3ccc(Cl)c(C(F)(F)F)c3)C2)C1 (stereo unspecified) | 11.9
89 | CCn1c(=O)c2sccc2n(CC(=O)Nc2cccc(Cl)c2)c1=O | 0.115
90 | O=c1cc(CN2CCCC2)nc2n1CCCN(CC1CCOCC1)C2 | 9.97
91 | O=c1[nH]ccn1CCCN1CC=C(c2cnn(-c3ccccc3)c2)CC1 | 7.95
92 | CC1CCN(C(=O)C2CCCN(C(=O)Nc3ccccn3)C2)CC1 (stereo unspecified) | -2.98

Row | Compound | cytotoxicity at 10 µM [%]
93 | Cc1ccc2nc(C3CCN(CC(C)C)CC3)nc(O)c2c1 | 7.69
94 | CCOC1CCN(CC(=O)Nc2oc(C)c3c(C)n[nH]c(=O)c23)CC1 | -14.4
95 | O=C(N[C@@H]1CNCCC[C@H]1O)c1ccc(OCCN2CCCC2)cc1 | -0.155
96 | CCn1nccc1CNC(=O)C1CCC1 | -2.17
97 | Cc1ccccc1N1CCN(CCS(=O)(=O)c2ccc(Br)cc2)CC1 | 18.7
98 | O=C1c2ncccc2C(CCO)N1Cc1ccccc1 (stereo unspecified) | -4.26
99 | CC1(C)[C@H](Cc2cc(CN3CCCCC3)on2)C[C@@H]1NC(=O)C1CC1 | -8.17
100 | O=C(NCc1nn(-c2ccccc2)c2c1CCC2)NC1CC1 | -9.14
101 | Cc1nn(CCC(=O)N2CCCC(OCc3cccnc3)C2)c(C)c1C (stereo unspecified) | -5.47
102 | CCC(=O)NCC(=O)N(C)C(c1ccc(Cl)cc1)c1cccnc1 (stereo unspecified) | 3.88
103 | c1cc(CNCc2ccnc(N3CCCC3)c2)c2c(c1)OCO2 | 3.21
104 | CCOc1ccc(C#N)cc1NC(=O)N1CCC(n2cncn2)CC1 | 20.3
105 | CC(C(=O)N1CCC(Cc2ccc(F)cc2)CC1)n1ccnc1 (stereo unspecified) | 4.57
106 | Cc1cc(C)cc(NC(=O)N(CCC#N)CCCN(C)C)c1 | -49.3
107 | COCC(=O)N1CCN(c2ncnc3cccc(F)c23)CC1 | 6.37
108 | COc1cc(C)c2c(c1C)C[C@@H](C(C)C(=O)O)CC2 (stereo partly specified) | 4.98
109 | Cc1cnn(C2CCCN(C(=O)COc3ccc(C(N)=O)cc3)C2)c1 (stereo unspecified) | -0.0295
110 | O=C1N(Cc2cccnc2)C[C@H]2CN(S(=O)(=O)c3ccccc3)CCN12 | 1.08
111 | Fc1ccc(N2CCC3(CC2)CC(OCc2cccnc2)CO3)cc1 (stereo unspecified) | 9.81
